Six molecules from ChEMBL document CHEMBL1142216, “Clinical prediction tool to identify patients with Pseudomonas aeruginosa respiratory tract infections at greatest risk for multidrug resistance” (2007) can be followed below.

Holding throughout (type): functional
The subject of assay [1] is Pseudomonas aeruginosa. Put plainly: Antibiotic susceptibility by resistance against Pseudomonas aeruginosa from samples collected from patients. A digest of the protocol:
(§1)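 Clinical P. aeruginosa respiratory isolates from hospitalized patients. Susceptibility testing was done by the hospital microbiology laboratory using Kirby-Bauer disk diffusion and interpreted by Clinical and Laboratory Standards Institute guidelines. Laboratory-reported susceptibilities and MICs were abstracted retrospectively. Isolates were grouped overall and by resistance to at least four drug classes (MDR versus non-MDR).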

Assay [2] has as its system Pseudomonas aeruginosa. Put plainly: Antibiotic susceptibility by resistance against MDR Pseudomonas aeruginosa from samples collected from patients. A digest of the protocol:
as §1

For assay [3], the system named is Pseudomonas aeruginosa. Put plainly: Antibiotic susceptibility by resistance against non-MDR Pseudomonas aeruginosa from samples collected from patients. The procedure, abridged:
as §1

`NCC[C@H](O)C(=O)N[C@@H]1C[C@H](N)[C@@H](O[C@H]2O[C@H](CN)[C@@H](O)[C@H](O)[C@H]2O)[C@H](O)[C@H]1O[C@H]1O[C@H](CO)[C@@H](O)[C@H](N)[C@H]1O` [AMIKACIN]: the figures for the Activity with Pseudomonas aeruginosa [1], in the assay on Pseudomonas aeruginosa [2] and in the assay on Pseudomonas aeruginosa [3] were 90.9%, 82% and 95.6%, respectively.
In the same order, the values of `C[C@H]1[C@H](NC(=O)/C(=N\OC(C)(C)C(=O)O)c2csc(N)n2)C(=O)N1S(=O)(=O)O` [AZTREONAM] are 58.1%, 18.9% and 79%.
The like results for `CO/N=C(\C(=O)N[C@@H]1C(=O)N2C(C(=O)[O-])=C(C[N+]3(C)CCCC3)CS[C@H]12)c1csc(N)n1` [CEFEPIME] were, in that order, 81.8%, 52.5% and 97.4%.
Regarding `O=C(O)c1cn(C2CC2)c2cc(N3CCNCC3)c(F)cc2c1=O` [CIPROFLOXACIN], the Activity with Pseudomonas aeruginosa [1] came out at 42.5%; with Pseudomonas aeruginosa [2], 3.3%; in the assay on Pseudomonas aeruginosa [3] it was 63.3%.
The like results for `C[C@@H](O)[C@H]1C(=O)N2C(C(=O)O)=C(S[C@@H]3CN[C@H](C(=O)N(C)C)C3)[C@H](C)[C@H]12` [MEROPENEM] were, in that order, 56.1%, 17.2% and 76.9%.
Consider `NC[C@H]1O[C@H](O[C@H]2[C@H](O)[C@@H](O[C@H]3O[C@H](CO)[C@@H](O)[C@H](N)[C@H]3O)[C@H](N)C[C@@H]2N)[C@H](N)C[C@@H]1O` [TOBRAMYCIN], for which the values for the Activity with Pseudomonas aeruginosa [1], in the assay with Pseudomonas aeruginosa [2] and in the assay with Pseudomonas aeruginosa [3] were 67.5%, 36.9% and 83.8%, respectively.
